Publication PMC11060919 (International journal of antimicrobial agents, 2024)

What was measured:
rat = settings: translational rat model; increased nephrotoxic effect; cited from earlier work
male Sprague-Dawley rats [1] = assay: Iohexol-measured GFR; type: in vivo, Sprague-Dawley rat; settings: Baseline (day 0, before vancomycin); dose-matched bolus group versus humanized infusion group as referent; marginal difference, mixed effects model
male Sprague-Dawley rats [2] = assay: Urinary clusterin, kidney injury biomarker, 24-hour urine; type: in vivo, Sprague-Dawley rat; settings: dose-matched bolus versus humanized infusion as referent
Method in brief: (§1)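 Male Sprague-Dawley rats were housed in metabolic cages, with 24-h urine collected from baseline (day 0) through day 2. On day 1 the glycopeptide was given IV either as 30.8 mg in 6.0 mL saline by variable-rate infusion over 24 hours (n=11), or as 15.4 mg boluses over 2 minutes every 12 hours ×2 plus volume-matching saline infusion (n=8). Analysis: mixed-effects model, day 0 referent, Bonferroni-corrected group-by-day tests.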

male Sprague-Dawley rats [3] = assay: Urinary osteopontin; type: in vivo, Sprague-Dawley rat; settings: dose-matched bolus versus humanized infusion as referent
Method in brief: as §1

male Sprague-Dawley rats [4] = assay: Urinary KIM-1, kidney injury biomarker, 24-hour urine; type: in vivo, Sprague-Dawley rat; settings: dose-matched bolus versus humanized infusion as referent
Method in brief: as §1

Compound | increase of urinary KIM-1 when added to vancomycin, compared to vancomycin (rat) | GFR difference, mean (95% CI) (male Sprague-Dawley rats [1]) | Urinary clusterin difference, mean (95% CI) (male Sprague-Dawley rats [2]; Day 1) | Urinary clusterin difference, mean (95% CI) (male Sprague-Dawley rats [2]; Day 2) | Urinary OPN difference, mean (95% CI) (male Sprague-Dawley rats [3]; Day 1) | Urinary OPN difference, mean (95% CI) (male Sprague-Dawley rats [3]; Day 2) | KIM-1 difference, mean (95% CI) (male Sprague-Dawley rats [4]; Day 1) | KIM-1 difference, mean (95% CI) (male Sprague-Dawley rats [4]; Day 2)
Cc1onc(-c2c(F)cccc2Cl)c1C(=O)N[C@@H]1C(=O)N2[C@@H]1SC(C)(C)[C@@H]2C(=O)O [flucloxacillin] | 58 to 140 ng/24 hours | – | – | – | – | – | – | –
CN[C@H](CC(C)C)C(=O)N[C@H]1C(=O)N[C@@H](CC(N)=O)C(=O)N[C@H]2C(=O)N[C@H]3C(=O)N[C@H](C(=O)N[C@H](C(=O)O)c4cc(O)cc(O)c4-c4cc3ccc4O)[C@H](O)c3ccc(c(Cl)c3)Oc3cc2cc(c3O[C@@H]2O[C@H](CO)[C@@H](O)[C@H](O)[C@H]2O[C@H]2C[C@](C)(N)[C@H](O)[C@H](C)O2)Oc2ccc(cc2Cl)[C@H]1O [vancomycin] | – | 0.05 mL/min/100 g body weight | 1932 ng | -3103 ng | -1.76 ng | 0.52 ng | 9.80 ng | -2.27 ng
